Calls of active or inactive are those of the source. No cut-off for these calls is given here.
What was measured:
SU-DHL-1 = assay: Antiproliferative activity against human SU-DHL-1 cells assessed as reduction in cell viability after 72 hrs by CellTiter-Glo assay; assay type: functional, cell-based; details: SU-DHL-1, 72 h
Summary of the method: (§1)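 Cells seeded in 96-well plates, left overnight at 37°C, then exposed to a range of test concentrations for 72 h. Viability read by CellTiter-Glo luminescence; IC50 from four-parameter curve fit. Lines kept at 37°C, 5% CO2, in recommended growth medium.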

[1] = Toxicity in nu/nu CD-1 mouse xenografted with human COLO 205 cells assessed as reduction in body weight at 30 mg/kg, po for 21 days relative to control; parameters: scale not given: the % may be the effect or the level left; details: in vivo, 504 h
COLO 205 [2] = assay: Antitumor activity against human COLO 205 cells xenografted in nu/nu CD-1 mouse assessed as reduction in tumor growth at 30 mg/kg, po for 21 days relative to control; assay type: functional; details: COLO 205, 504 h, time 21 day, read-out: TGI
Summary of the method: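 Exponentially growing cells implanted s.c. in the right flank of 8–10-wk-old female athymic nu/nu CD-1 mice. At 150–200 mm3, block-randomized by tumor size into groups of eight. Oral dosing once or twice daily for 21 d; vehicle 20% sulfobutylether-β-cyclodextrin, pH 3.5. Calipers twice weekly; volume = length×width²/2. Growth inhibition = 100×[1 − treated growth/vehicle growth].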

NCI-H1299 = assay: Antiproliferative activity against human NCI-H1299 cells assessed as reduction in cell viability after 72 hrs by CellTiter-Glo assay; assay type: functional, cell-based; details: NCI-H1299, 72 h; summary of the method: as §1
[3] = biological target: Serine/threonine-protein kinase pim-1 (Homo sapiens) (UniProt P11309); assay: Inhibition of N-terminal GST-tagged recombinant human full-length Pim-1 expressed in Escherichia coli cells at 3 uM by filter binding assay relative to control
Summary of the method: (§2)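 Outsourced single-concentration screen in a commercial panel of 233 protein kinases, run as radiometric filter-binding activity assays. Test agent was tested at 0.3 or 3 µmol/L, as given in each line, from a 10 mmol/L DMSO stock. Activity is expressed as percent inhibition relative to control.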

[4] = biological target: Fibroblast growth factor receptor 2 (Homo sapiens) (UniProt P21802); assay: Inhibition of N-terminal, His6-tagged recombinant human FGFR2 (456 to 765 residues) expressed in baculovirus infected Sf21 cells at 0.3 uM by filter binding assay relative to control
[5] = biological target: MAP kinase-activated protein kinase 5 (Homo sapiens) (UniProt Q8IW41); assay: Inhibition of N-terminal His6-tagged recombinant human full-length PRAK expressed in baculovirus infected Sf21 cells at 3 uM by filter binding assay relative to control
[6] = biological target: Insulin receptor (Mus musculus) (UniProt P15208); details: CD-1, dose 10-60 mg/kg, route po, time 242.0 min
COLO 205 [7] = assay: Induction of cell cycle arrest in human COLO 205 cells assessed as increase in cells accumulation at G1 phase at 0.03 to 10 uM incubated for 24 to 48 hrs by propidium iodide staining based flow cytometric analysis; assay type: functional; details: dose 0.03-10 µM, time lower 24.0 hrs, time upper […]
Summary of the method: (§3)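 COLO 205, MCF-7 or NCI-H929 cells seeded in 96-well plates overnight at 37°C, then exposed to DMSO or increasing compound concentrations for 24 or 48 h. Fixed and stained with propidium iodide (Vindelov method), then analysed by flow cytometry for sub-G1, G1, S and G2-M fractions. Experiment repeated twice.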

[8] = biological target: Fibroblast growth factor receptor 4 (Homo sapiens) (UniProt P22455); assay: Inhibition of N-terminal His6-tagged recombinant human FGFR4 (442 to 755 residues) expressed in baculovirus infected Sf21 cells at 0.3 uM by filter binding assay relative to control
[9] = In vivo inhibition of IGF1R in mouse NIH-3T3/LISN cells implanted in IGF1-stimulated nu/nu CD-1 mouse assessed as reduction in IGF1R phosphorylation at 30 mg/kg, po pretreated for 24 hrs followed by IGF1 stimulation and measured after 10 min […] relative to control; assay type: functional; details: 24.17 h, time 1450 min
Summary of the method: (§4)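 Time course: tumor-bearing female nu/nu CD-1 mice, three per group, given a single oral 30 mg/kg dose or vehicle. IGF-I given 10 min before blood and tumor collection at each time point. Tumor phospho-IGF-IR/total IGF-IR measured by capture-plate europium phosphotyrosine assay and expressed as % of ligand-stimulated control.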

[10] = biological target: Phosphatidylinositol 4,5-bisphosphate 3-kinase catalytic subunit delta isoform (Homo sapiens, UniProt O00329); assay: Inhibition of PI3Kdelta (unknown origin)
NIH-3T3/LISN = assay: In vivo inhibition of IGF1R in mouse NIH-3T3/LISN cells implanted in IGF1-stimulated nu/nu CD-1 mouse assessed as reduction in IGF1R phosphorylation at 30 mg/kg, po pretreated for 48 to 72 hrs followed by IGF1 stimulation and measured after 10 min by […] relative to control; assay type: functional, organism-based; details: time 2880-4330 min; summary of the method: as §4
NCI-H929 [11] = assay: Induction of cell cycle arrest in human NCI-H929 cells assessed as cells accumulation at G2 phase at 1 umol/L incubated for 48 hrs by propidium iodide staining based flow cytometric analysis (reference value: 33%); assay type: functional; details: dose 1 µmol/L, at 1 µM; summary of the method: as §3
[12] = biological target: Protein kinase C epsilon type (Homo sapiens, UniProt Q02156); assay: Inhibition of PKCepsilon (unknown origin)
[13] = biological target: Activin receptor type-1B (Homo sapiens) (UniProt P36896); assay: Inhibition of N-terminal GST-tagged recombinant human ALK4 (150 to end residues) expressed in baculovirus infected Sf21 cells at 3 uM by filter binding assay relative to control; summary of the method: as §2
[14] = biological target: Casein kinase I isoform gamma-3 (Homo sapiens, UniProt Q9Y6M4); assay: Inhibition of N-terminal 6His-tagged recombinant human CK1gamma3 (1 to 330 residues) expressed in baculovirus infected Sf21 cells by filter binding assay
[15] = biological target: Testis-specific serine/threonine-protein kinase 1 (Homo sapiens) (UniProt Q9BXA7); assay: Inhibition of 6His-tagged recombinant human full length TSSK1 expressed in baculovirus infected Sf21 cells at 0.3 uM by filter binding assay relative to control
Summary of the method: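 KinaseProfiler panel of 233 kinases: radiometric filter-binding activity assays with compound at 0.3 or 3 µmol/L. Read-out is percent inhibition.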

[16] = biological target: Protein kinase C theta type (Homo sapiens, UniProt Q04759); assay: Inhibition of PKCtheta (unknown origin)
NCI-H929 [17] = assay: Induction of cell cycle arrest in human NCI-H929 cells assessed as decrease in cells accumulation at G2/M phase at 0.03 to 10 uM incubated for 24 to 48 hrs by propidium iodide staining based flow cytometric analysis; assay type: functional; details: dose 0.03-10 µM, time lower 24.0 hrs, time upper […]; summary of the method: as §3
COLO 205 [18] = assay: Induction of cell cycle arrest in human COLO 205 cells assessed as decrease in cells accumulation at G2/M phase at 0.03 to 10 uM incubated for 24 to 48 hrs by propidium iodide staining based flow cytometric analysis; assay type: functional; details: dose 0.03-10 µM, time lower 24.0 hrs, time upper […]; summary of the method: as §3
[19] = biological target: Serine/threonine-protein kinase PAK 1 (Homo sapiens, UniProt Q13153); assay: Inhibition of PAK1 (unknown origin)
Serine/threonine-protein kinase PAK 1, sequence (Q13153 whole entry): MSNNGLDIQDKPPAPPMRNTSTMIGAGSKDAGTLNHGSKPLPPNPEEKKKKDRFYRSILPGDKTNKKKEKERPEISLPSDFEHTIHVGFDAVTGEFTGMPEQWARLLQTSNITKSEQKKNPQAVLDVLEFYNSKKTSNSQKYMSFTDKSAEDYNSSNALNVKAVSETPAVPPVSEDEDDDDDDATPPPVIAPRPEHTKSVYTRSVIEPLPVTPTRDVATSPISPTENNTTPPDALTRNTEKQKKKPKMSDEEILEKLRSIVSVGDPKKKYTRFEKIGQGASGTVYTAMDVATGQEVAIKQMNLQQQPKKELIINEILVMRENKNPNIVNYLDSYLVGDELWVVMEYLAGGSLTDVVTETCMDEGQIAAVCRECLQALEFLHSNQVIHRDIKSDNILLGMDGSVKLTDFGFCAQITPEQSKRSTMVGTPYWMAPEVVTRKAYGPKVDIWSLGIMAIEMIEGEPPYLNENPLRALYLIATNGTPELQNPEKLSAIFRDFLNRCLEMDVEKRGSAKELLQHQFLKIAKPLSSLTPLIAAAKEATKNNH

MAP kinase-activated protein kinase 5 (Homo sapiens), sequence (Q8IW41 whole entry): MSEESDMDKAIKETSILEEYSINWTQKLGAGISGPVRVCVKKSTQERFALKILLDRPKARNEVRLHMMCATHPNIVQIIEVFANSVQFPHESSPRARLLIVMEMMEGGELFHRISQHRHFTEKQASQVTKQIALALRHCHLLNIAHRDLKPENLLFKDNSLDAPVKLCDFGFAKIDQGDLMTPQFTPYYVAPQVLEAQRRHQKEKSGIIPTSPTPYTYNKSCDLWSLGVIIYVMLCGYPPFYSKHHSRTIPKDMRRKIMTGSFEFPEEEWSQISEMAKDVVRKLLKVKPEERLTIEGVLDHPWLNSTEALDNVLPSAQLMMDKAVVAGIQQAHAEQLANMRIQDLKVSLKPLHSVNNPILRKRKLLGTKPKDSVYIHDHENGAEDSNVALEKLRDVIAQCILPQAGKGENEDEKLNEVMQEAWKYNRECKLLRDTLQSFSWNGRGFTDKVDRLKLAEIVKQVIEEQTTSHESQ
Casein kinase I isoform gamma-3, sequence (Q9Y6M4 whole entry, the tested form may be a part, canonical isoform): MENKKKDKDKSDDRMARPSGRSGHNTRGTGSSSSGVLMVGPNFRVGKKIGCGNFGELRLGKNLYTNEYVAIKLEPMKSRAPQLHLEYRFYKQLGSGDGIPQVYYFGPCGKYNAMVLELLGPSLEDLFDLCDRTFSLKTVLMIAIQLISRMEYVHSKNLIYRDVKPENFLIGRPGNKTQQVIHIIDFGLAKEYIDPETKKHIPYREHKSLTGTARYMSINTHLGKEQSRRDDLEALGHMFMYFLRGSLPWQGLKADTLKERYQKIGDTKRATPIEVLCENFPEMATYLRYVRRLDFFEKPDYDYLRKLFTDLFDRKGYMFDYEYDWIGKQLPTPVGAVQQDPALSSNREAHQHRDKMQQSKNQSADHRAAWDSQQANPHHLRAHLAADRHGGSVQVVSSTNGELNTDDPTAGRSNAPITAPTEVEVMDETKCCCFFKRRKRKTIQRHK
Protein kinase C epsilon type, sequence (Q02156 whole entry): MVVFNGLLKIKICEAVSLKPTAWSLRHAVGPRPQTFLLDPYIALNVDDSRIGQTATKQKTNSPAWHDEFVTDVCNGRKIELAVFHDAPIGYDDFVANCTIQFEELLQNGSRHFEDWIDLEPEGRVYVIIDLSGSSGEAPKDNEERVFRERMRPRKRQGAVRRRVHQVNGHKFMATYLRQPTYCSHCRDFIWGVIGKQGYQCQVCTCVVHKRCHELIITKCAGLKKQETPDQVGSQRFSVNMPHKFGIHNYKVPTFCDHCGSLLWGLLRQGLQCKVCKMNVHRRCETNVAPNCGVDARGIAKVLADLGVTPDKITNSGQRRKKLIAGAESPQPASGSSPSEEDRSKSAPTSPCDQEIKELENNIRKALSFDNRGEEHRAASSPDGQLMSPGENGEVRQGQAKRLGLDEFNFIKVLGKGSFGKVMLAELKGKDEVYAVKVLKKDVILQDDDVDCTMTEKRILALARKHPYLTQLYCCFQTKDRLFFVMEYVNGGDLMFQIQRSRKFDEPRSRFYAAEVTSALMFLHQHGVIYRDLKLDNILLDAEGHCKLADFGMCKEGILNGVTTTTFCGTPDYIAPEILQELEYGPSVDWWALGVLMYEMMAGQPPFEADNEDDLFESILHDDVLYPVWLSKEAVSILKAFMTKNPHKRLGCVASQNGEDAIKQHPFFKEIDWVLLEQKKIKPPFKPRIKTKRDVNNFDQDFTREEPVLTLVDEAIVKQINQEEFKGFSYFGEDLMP
Fibroblast growth factor receptor 2 (Homo sapiens), sequence (P21802 22-821 limits assumed): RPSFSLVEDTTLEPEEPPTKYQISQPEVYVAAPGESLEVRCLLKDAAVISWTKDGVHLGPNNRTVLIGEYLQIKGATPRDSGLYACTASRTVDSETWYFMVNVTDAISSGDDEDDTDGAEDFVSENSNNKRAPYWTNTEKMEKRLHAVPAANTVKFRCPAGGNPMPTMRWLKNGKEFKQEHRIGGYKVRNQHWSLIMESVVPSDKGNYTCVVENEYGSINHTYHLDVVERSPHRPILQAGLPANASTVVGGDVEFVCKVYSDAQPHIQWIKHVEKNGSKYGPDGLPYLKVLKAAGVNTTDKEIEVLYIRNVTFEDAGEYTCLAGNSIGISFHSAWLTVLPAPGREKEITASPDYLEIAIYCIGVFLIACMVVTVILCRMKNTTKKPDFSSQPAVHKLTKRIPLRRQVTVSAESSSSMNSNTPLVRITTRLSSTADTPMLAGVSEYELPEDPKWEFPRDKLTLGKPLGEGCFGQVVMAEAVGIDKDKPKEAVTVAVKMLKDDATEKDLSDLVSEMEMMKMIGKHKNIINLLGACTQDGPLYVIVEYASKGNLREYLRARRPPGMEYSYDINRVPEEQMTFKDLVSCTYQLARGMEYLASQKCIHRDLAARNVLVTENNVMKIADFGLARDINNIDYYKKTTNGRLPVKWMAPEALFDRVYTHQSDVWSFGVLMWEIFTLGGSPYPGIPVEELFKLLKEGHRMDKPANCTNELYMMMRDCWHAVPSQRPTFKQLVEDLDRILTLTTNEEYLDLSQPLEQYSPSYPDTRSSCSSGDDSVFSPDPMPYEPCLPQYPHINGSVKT
Testis-specific serine/threonine-protein kinase 1 (Homo sapiens), sequence (Q9BXA7 whole entry): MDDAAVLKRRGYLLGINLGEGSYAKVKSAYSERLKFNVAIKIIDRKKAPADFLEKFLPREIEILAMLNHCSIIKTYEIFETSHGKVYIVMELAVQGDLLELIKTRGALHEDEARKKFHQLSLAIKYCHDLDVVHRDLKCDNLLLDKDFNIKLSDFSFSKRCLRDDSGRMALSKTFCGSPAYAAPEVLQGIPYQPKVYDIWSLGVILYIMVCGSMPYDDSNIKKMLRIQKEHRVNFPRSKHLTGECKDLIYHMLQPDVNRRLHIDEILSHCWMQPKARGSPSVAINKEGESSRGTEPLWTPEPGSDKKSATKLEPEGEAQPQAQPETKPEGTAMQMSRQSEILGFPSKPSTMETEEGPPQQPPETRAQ
Phosphatidylinositol 4,5-bisphosphate 3-kinase catalytic subunit delta isoform, sequence (O00329 whole entry, canonical isoform): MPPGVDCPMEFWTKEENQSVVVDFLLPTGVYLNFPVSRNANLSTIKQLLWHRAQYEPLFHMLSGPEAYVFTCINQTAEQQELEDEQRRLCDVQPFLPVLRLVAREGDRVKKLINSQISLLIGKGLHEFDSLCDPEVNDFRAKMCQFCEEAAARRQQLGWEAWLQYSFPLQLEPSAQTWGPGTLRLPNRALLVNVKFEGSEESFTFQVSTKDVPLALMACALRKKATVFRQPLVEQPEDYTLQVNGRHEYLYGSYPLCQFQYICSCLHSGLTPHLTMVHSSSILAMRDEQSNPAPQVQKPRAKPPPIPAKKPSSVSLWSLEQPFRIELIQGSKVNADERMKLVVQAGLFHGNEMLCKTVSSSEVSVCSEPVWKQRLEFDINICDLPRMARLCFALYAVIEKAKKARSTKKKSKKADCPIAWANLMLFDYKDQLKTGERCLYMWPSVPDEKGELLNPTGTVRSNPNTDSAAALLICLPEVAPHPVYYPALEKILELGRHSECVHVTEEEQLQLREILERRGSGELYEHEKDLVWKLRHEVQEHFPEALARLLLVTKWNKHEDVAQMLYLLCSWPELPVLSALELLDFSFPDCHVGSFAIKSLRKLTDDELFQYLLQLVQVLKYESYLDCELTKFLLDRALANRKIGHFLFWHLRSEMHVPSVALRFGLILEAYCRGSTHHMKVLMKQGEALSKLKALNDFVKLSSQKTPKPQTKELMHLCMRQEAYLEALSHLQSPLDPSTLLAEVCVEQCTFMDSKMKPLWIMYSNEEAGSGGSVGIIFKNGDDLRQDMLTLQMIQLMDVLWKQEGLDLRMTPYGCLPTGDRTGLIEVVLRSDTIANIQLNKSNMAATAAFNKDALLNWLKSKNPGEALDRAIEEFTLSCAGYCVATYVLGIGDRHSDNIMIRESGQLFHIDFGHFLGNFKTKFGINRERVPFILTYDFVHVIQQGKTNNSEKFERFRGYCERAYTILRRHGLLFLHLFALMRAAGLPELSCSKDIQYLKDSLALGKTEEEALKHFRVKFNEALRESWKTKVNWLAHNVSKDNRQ
Activin receptor type-1B (Homo sapiens), sequence (P36896 whole entry, the tested form may be a part, canonical isoform): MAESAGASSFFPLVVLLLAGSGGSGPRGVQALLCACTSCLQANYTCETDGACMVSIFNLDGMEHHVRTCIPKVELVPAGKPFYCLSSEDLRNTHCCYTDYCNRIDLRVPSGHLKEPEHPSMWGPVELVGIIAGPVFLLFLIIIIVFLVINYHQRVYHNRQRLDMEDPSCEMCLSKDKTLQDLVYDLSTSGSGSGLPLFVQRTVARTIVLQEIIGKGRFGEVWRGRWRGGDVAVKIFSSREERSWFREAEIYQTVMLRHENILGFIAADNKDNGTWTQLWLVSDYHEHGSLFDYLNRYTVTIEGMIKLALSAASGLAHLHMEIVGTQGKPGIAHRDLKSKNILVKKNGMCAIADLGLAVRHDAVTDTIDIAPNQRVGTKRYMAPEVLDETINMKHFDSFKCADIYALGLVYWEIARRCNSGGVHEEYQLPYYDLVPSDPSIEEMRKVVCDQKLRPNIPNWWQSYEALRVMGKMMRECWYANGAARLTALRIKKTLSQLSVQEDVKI

With `CCc1cc(Nc2nccc(-c3c(-c4ccc(OC)c(C(=O)Nc5c(F)cccc5F)c4)nc4ccccn34)n2)c(OC)cc1N1CCC(N2CCN(S(C)(=O)=O)CC2)CC1` the IC50 (SU-DHL-1) was over 30 µM, the Activity [1] was 5% and the inhibition in vivo at 30 mg/kg (COLO 205 [2]) was 75%. For the same compound, the IC50 (NCI-H1299) was over 20 µM, the inhibition [3] was 25% and the inhibition [4] was 21%. For the same compound, the inhibition [5] was 35%, the inhibition [6] was “inactive” and the Activity (COLO 205 [7]) was “Active”. The inhibition [8] was 21%, the inhibition in vivo at 30 mg/kg [9] was 76% and the IC50 [10] was over 10 µM. For the same compound, the inhibition (NIH-3T3/LISN) was “inactive”, the Activity (NCI-H929 [11]) was 8% and the IC50 [12] was 10 µM. For the same compound, the inhibition [13] was -10%, the IC50 [14] was over 10 µM and the inhibition [15] was 10%. The IC50 [16] was over 10 µM, the Activity (NCI-H929 [17]) was “Active” and the Activity (COLO 205 [18]) was “Active”. For the same compound, the IC50 [19] was over 10 µM.

— ChEMBL document CHEMBL5678798 (Clin Cancer Res, 2009)
